Like-named read-outs stand apart in the source and are kept apart here.
Tests used:
[1] = tested on: human breast cancer cell line (MCF-7); experiment: MTT anti-proliferative assay, MCF-7; assay type: cell-based
[2] = tested on: murine mammary carcinoma cell line (4T1); experiment: MTT anti-proliferative assay, 4T1; assay type: cell-based; conditions: read-out: 4T1 IC50, 48-hour treatment, mean ± SD (n = 2)
[3] = tested on: prostatic small cell carcinoma cell line (PC-3); experiment: MTT anti-proliferative assay, PC-3; assay type: cell-based
[4] = tested on: normal human embryonic kidney (HEK-293) cell line; experiment: MTT cytotoxicity towards normal cell line HEK-293; assay type: cell-based
MCF-7 cells [5] = experiment: annexin-V/FITC-PI apoptosis assay; assay type: cell-based, human; conditions: MCF-7, 48 hours, at respective IC50
MCF-7 cells [6] = experiment: Nuclear staining assay; assay type: cell-based, human; conditions: MCF-7, IC50, 48 hours, vs control and BG-45
MCF-7 cells [7] = experiment: ROS generation; assay type: cell-based, human; conditions: MCF-7, IC50 dose, vs 1% DMSO control
Outline: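 After 24 h in 12-well plates, MCF-7 cells were treated for 48 h with test compound, reference compound, or 1% DMSO as control. Medium was replaced with 10 μM DCFH-DA for 10 min at 37 °C in darkness. DCF fluorescence was imaged by laser scanning confocal microscopy at 60× (ex 485 nm, em 535 nm). Intensity was quantified by image analysis as relative fluorescence (%) versus control. Data are mean standard deviation (n = 2), with one-way ANOVA.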

[8] = read-out: MCF-7 IC50, MTT, 48-hour treatment, mean ± SD (n = 2)
[9] = read-out: PC-3 IC50, MTT, 48-hour treatment, mean ± SD (n = 2)
[10] = read-out: HEK-293 IC50, MTT, 48-hour treatment, mean ± SD (n = 2)
[11] = Homo sapiens, MCF7, 48 h, read-out: MCF-7 IC50, MTT, 48-hour treatment, mean ± SD (n = 2)

SMILES | IC50 [1, 8] [µM] | IC50 [2] [µM] | IC50 [3, 9] [µM] | IC50 [1, 11] [µM] | IC50 [4, 10] [µM] | further results
COc1ccc(-c2noc(-c3cccs3)c2C(F)(F)F)cc1 [TTI-3] | 21.5 ± 0.11 | 24.3 ± 0.24 | 21.97 ± 0.21 | – | 102.2 ± 0.27 | –
FC(F)(F)c1c(-c2ccc3c(c2)OCCO3)noc1-c1cccs1 [TTI-5, 3-(2,3-dihydrobenzo[b][1,4]dioxin-6-yl)-5-(thiophen-2-yl)-4-(trifluoromethyl)isoxazole] | – | 28.6 ± 0.09 | 26.89 ± 0.11 | – | 109.7 ± 0.13 | –
COc1cc(-c2noc(-c3cccs3)c2C(F)(F)F)cc(OC)c1OC [TTI-6, 5-(thiophen-2-yl)-4-(trifluoromethyl)-3-(3,4,5-trimethoxyphenyl)isoxazole] | 1.91 ± 0.09 | 10.9 ± 0.2 | 7.67 ± 0.31 | 1.92 | – | selectivity for MCF-7 over other cancer cell lines (first value) ([1]; matches 4T1/MCF-7 IC50 ratio): 5.70 fold; selectivity for MCF-7 over other cancer cell lines (second value) ([1]; matches PC-3/MCF-7 IC50 ratio): 4 fold; selectivity for MCF-7 cells over HEK-293 cell lines ([1]; ratio of IC50 values): 35.62 fold; IC50 ([4]; Homo sapiens, HEK293, 48 h, read-out: HEK-293 IC50, MTT, 48-hour treatment, mean ± SD (n = 2)): 68.29 ± 0.11 µM; total apoptotic percentage (Q2 and Q4) (MCF-7 cells [5]): 50.0 ± 1.3%; nuclear / cell morphology (DAPI, AO staining) (MCF-7 cells [6]): significant alteration in cell morphology; relative fluorescence intensity vs control (ROS) (MCF-7 cells [7]): significant increase
FC(F)(F)c1c(-c2ccc(Cl)cc2)noc1-c1cccs1 [TTI-9] | 20.4 ± 0.21 | 21.72 ± 0.19 | 21.92 ± 0.21 | – | 96.6 ± 0.47 | –
FC(F)(F)c1ccc(-c2noc(-c3cccs3)c2C(F)(F)F)cc1 [TTI-11] | 19.3 ± 0.24 | 19.36 ± 0.19 | 20.99 ± 0.19 | – | 92.75 ± 0.15 | –

Now from value to molecule, other results behind:

IC50 [1, 8] [µM] | IC50 [2] [µM] | IC50 [3, 9] [µM] | IC50 [1, 11] [µM] | SMILES | IC50 [4, 10] [µM] | further results
2.91 ± 0.13 | 11.6 ± 0.35 | 8.08 ± 0.29 | – | COc1ccc(-c2noc(-c3cccs3)c2C(F)(F)F)cc1OC [TTI-4, 3-(3,4-dimethoxyphenyl)-5-(thiophen-2-yl)-4-(trifluoromethyl)isoxazole] | 70.49 ± 0.22 | superior anti-breast cancer activity than TTI-3 ([1]; MCF-7 IC50 compared with TTI-3): 7 times
17.03 ± 0.12 | 17 ± 0.31 | 15.4 ± 0.25 | – | O=[N+]([O-])c1ccc(-c2noc(-c3cccs3)c2C(F)(F)F)cc1 [TTI-12, 3-(4-nitrophenyl)-5-(thiophen-2-yl)-4-(trifluoromethyl)isoxazole] | 83.77 ± 0.28 | –
– | 15.15 ± 0.1 | 14.2 ± 0.41 | 13.4 ± 0.19 | COc1ccc(-c2noc(-c3ccc(C)s3)c2C(F)(F)F)cc1OC [TTI-13, 3-(3,4-dimethoxyphenyl)-5-(5-methylthiophen-2-yl)-4-(trifluoromethyl)isoxazole] | 75.91 ± 0.16 | –
9.09 ± 0.25 | 11.7 ± 0.14 | – | – | COc1ccc(-c2noc(-c3cccs3)c2C(F)F)cc1OC [TTI-14, 4-(difluoromethyl)-3-(3,4-dimethoxyphenyl)-5-(thiophen-2-yl)isoxazole] | 71.14 ± 0.21 | IC50 ([3]; 48 h, read-out: PC-3 IC50, MTT, 48-hour treatment, mean ± SD (n = 2)): 13 ± 0.17 µM
– | 14.3 ± 0.21 | 13.7 ± 0.39 | 9.44 ± 0.22 | FC(F)(F)c1c(-c2cnn3c(-c4ccccc4)ccnc23)noc1-c1cccs1 [TTI-15, 3-(7-phenylpyrazolo[1,5-a]pyrimidin-3-yl)-5-(thiophen-2-yl)-4-(trifluoromethyl)isoxazole] | 74.3 ± 0.25 | –
